Assay results collected from several papers.
Lines come from different studies, so protocols differ.
Cell line: Vero
Observed: cell growth or viability

| SMILES | assay | conditions | CC50 |
| --- | --- | --- | --- |
| COc1ccc(CN2C(=O)c3ccccc3C2CB2OC(C)(C)C(C)(C)O2)cc1 (stereo not drawn) |  |  | 2.3 µM |
| Cc1cccc(NCc2ccc(Oc3ccccn3)cc2)c1 | MTT | 72 h | > 300 µM |
| COC(=O)N[C@@H](C[S+]([O-])Cc1ccccc1)C(=O)N1CCC[C@H]1c1ncc(-c2ccc(-c3ccc(-c4cnc([C@@H]5CCCN5C(=O)[C@@H](NC(=O)OC)C(C)C)[nH]4)cc3)cc2)[nH]1 (stereo partly drawn) |  |  | 4 µM |
| COC(=O)N[C@H](C(=O)N1C[C@@H](N=[N+]=[N-])C[C@H]1c1nc(Br)c(-c2ccc(-c3ccc(-c4[nH]c([C@@H]5C[C@H](N=[N+]=[N-])CN5C(=O)[C@@H](NC(=O)OC)C(C)C)nc4Br)cc3)cc2)[nH]1)C(C)C |  |  | > 100 µM |
| O=C(Nc1cccc(C(F)(F)F)c1)c1cc(Cl)ccc1O | MTT | 72 h | < 5 µg/mL |
| Cc1ccccc1NCc1ccc(Oc2ccccn2)cc1 | MTT | 72 h | > 300 µM |
| O=C(Nc1ccc(Br)c(C(F)(F)F)c1)c1cc(Cl)ccc1O | MTT | 72 h | 5 µg/mL |
| N#Cc1c(-c2ccc(Cl)cc2)nc2n(c1=O)NC(c1ccccc1O)N2C(Cc1c[nH]c2ccccc12)C(=O)O (stereo not drawn) | MTT | 72 h | 250 µg/mL |
| Brc1ccc(NCc2ccc(Oc3ccccn3)cc2)cc1 | MTT | 72 h | > 300 µM |
| CC1(c2ccccc2O)Nn2c(nc(-c3ccc(Cl)cc3)c(C#N)c2=O)N1C(Cc1c[nH]c2ccccc12)C(=O)O (stereo not drawn) | MTT | 72 h | 500 µg/mL |
| O=C1C(O)=C([C@H]2CC[C@H](c3ccc(Cl)cc3)CC2)C(=O)c2ccccc21 |  |  | 9.5 µM |
| CC(C)(CO)C(=O)SCCOP(=O)(NCc1ccccc1)OC[C@H]1O[C@@H](n2cnc3c(=O)[nH]c(N)nc32)[C@](C)(O)[C@@H]1O (mixture of isomers) |  |  | > 100 µM |
| CC(C(=O)O)N1c2nc(-c3ccc(Cl)cc3)c(C#N)c(=O)n2NC1(C)c1ccccc1O (stereo not drawn) | MTT | 72 h | 250 µg/mL |
| C[C@@H]1[C@H](O)[C@@H](C)/C=C/C=C/C=C/C=C/C=C/C=C/C=C/[C@H](O[C@@H]2O[C@H](C)[C@@H](O)[C@H](N)[C@@H]2O)C[C@@H]2O[C@](O)(C[C@@H](O)C[C@@H](O)[C@H](O)CC[C@@H](O)C[C@@H](O)CC(=O)O[C@H]1C)C[C@H](O)[C@H]2C(=O)O |  |  | 7.7 µM |
| O=C(Nc1ccc([N+](=O)[O-])cc1F)c1cc(Cl)ccc1O | MTT | 72 h | 5 µg/mL |
| Clc1ccccc1NCc1ccc(Oc2ccccn2)cc1 | MTT | 72 h | > 300 µM |
| O=C(Nc1ccc(Cl)cc1)c1cc(Cl)ccc1O | MTT | 72 h | 20 µg/mL |
| Clc1cccc(NCc2ccc(Oc3ccccn3)cc2)c1 | MTT | 72 h | > 300 µM |
| CC(=O)C1=C(C)N2NC(c3ccccc3O)N(C(Cc3c[nH]c4ccccc34)C(=O)O)C2=NC1c1ccc(Cl)cc1 (stereo not drawn) | MTT | 72 h | 250 µg/mL |
| Clc1ccc(NCc2ccc(Oc3ccccn3)cc2)cc1 | MTT | 72 h | > 300 µM |
| O=C(Nc1ccc(F)c(F)c1)c1cc(Cl)ccc1O | MTT | 72 h | < 5 µg/mL |
